From ChEMBL document CHEMBL1151326, “Phytoalexins from hairy roots of Hyoscyamus albus treated with methyl jasmonate” (1998)
Values after ≈ are worked out from the molar mass of the structure shown. Active and inactive are the calls of the source. No cut-off for these calls is given here.

Columns and labels:
Staphylococcus aureus = experiment: Antibacterial activity against Staphylococcus aureus after 2 days by agar plate dilution method; assay type: functional; details: 48 h
Summary of the method: (§1)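 Agar plate dilution: each sample concentration is incorporated into soybean casein digest (SCD) agar. Gram-positive bacteria are applied to the agar surface and incubated 2 days at 30 °C. Activity is judged by whether colonies form.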

Bacillus subtilis = experiment: Antibacterial activity against Bacillus subtilis after 2 days by agar plate dilution method; assay type: functional; details: 48 h; summary of the method: as §1
Botrytis cinerea = experiment: Antifungal activity against Botrytis cinerea after 2 days by agar plate dilution method; assay type: functional, organism-based
Summary of the method: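 Agar plate dilution: each sample concentration is incorporated into potato dextrose (PD) agar. Fungus is applied to the agar surface and incubated 2 days at 30 °C. Activity is judged by whether spores form.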

Row | Compound | MIC (Staphylococcus aureus) [µg/mL] | MIC (Bacillus subtilis) [µg/mL] | Activity (Botrytis cinerea)
1 | C=C(C)[C@@H]1C[C@@H](OC(=O)/C(C)=C/C)[C@@]2(C1)C(C)=CC(=O)[C@H](O)[C@H]2C | 100 (≈ 301 µM) | 250 (≈ 752 µM) | Active
2 | C=C(C)[C@@H]1C[C@@H](OC(=O)C=C(C)C)[C@@]2(C1)C(C)=CC(=O)[C@H](O)[C@H]2C | 100 (≈ 301 µM) | 250 (≈ 752 µM) | –
3 | C=C(C)[C@@H]1C[C@@H](O)[C@@]2(C1)C(C)=CC(=O)[C@H](O)[C@H]2C | 500 (≈ 2000 µM) | 500 (≈ 2000 µM) | –
4 | C=C(C)[C@@H]1C[C@@H](OC(=O)C(C)C)[C@@]2(C1)C(C)=CC(=O)[C@H](O)[C@H]2C | 250 (≈ 780 µM) | 250 (≈ 780 µM) | –
5 | C=C(C)[C@@H]1CC[C@@]2(C1)C(C)=CC(=O)C[C@H]2C [SOLAVETIVONE] | 100 (≈ 458 µM) | 100 (≈ 458 µM) | –
